Converted amounts (≈) assume the structure as drawn.
Legend:
[1] = test system: Candida albicans; experiment: Antifungal activity against Candida albicans; assay type: functional
Method in brief: (§1)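 Broth microdilution in flat-bottom plates in RPMI 1640 with 2% glucose; inoculum 0.5 × 105 to 2.5 × 10^5 CFU/ml. MICs were read spectrophotometrically at 24 h. AMB endpoint: ≥90% growth reduction vs drug-free control well. Azole and CPF endpoint: 50% reduction in optical density. MFC was taken as the lowest concentration giving 99% killing.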

[2] = test system: Nakaseomyces glabratus; experiment: Antifungal activity against Candida glabrata; assay type: functional; method in brief: as §1
[3] = test system: Candida parapsilosis; experiment: Antifungal activity against Candida parapsilosis; assay type: functional; settings: Lodderomyces parapsilosis; method in brief: as §1
[4] = test system: Pichia kudriavzevii; experiment: Antifungal activity against Candida krusei; assay type: functional
Method in brief: (§2)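 EUCAST broth microdilution for yeasts in flat-bottom plates, RPMI 1640 with 2% glucose, inoculum 0.5 × 105 to 2.5 × 10^5 CFU/ml. […] MFC is the lowest concentration giving 99% killing.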

[5] = test system: Clavispora lusitaniae; experiment: Antifungal activity against Candida lusitaniae; assay type: functional; method in brief: as §1
[6] = test system: Candida tropicalis; experiment: Antifungal activity against Candida tropicalis; assay type: functional; method in brief: as §1
[7] = test system: Meyerozyma guilliermondii; experiment: Antifungal activity against Candida guilliermondii; assay type: functional; method in brief: as §1
[8] = test system: Saccharomyces cerevisiae; experiment: Antifungal activity against Saccharomyces cerevisiae; assay type: functional
Method in brief: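 Broth microdilution following EUCAST for fermentative yeasts, in flat-bottom plates with RPMI 1640 plus 2% glucose. Inoculum was 0.5 × 10^5 to 2.5 × 10^5 CFU/ml. End points were read spectrophotometrically at 24 h: ≥90% growth reduction versus a drug-free control for amphotericin B, and 50% OD reduction for azoles and caspofungin. MFC was the lowest concentration giving 99% killing.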

[9] = Antifungal activity against Cryptococcus neoformans var. neoformans; assay type: functional; settings: Cryptococcus deneoformans
Method in brief: (§3)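 EUCAST yeast microdilution, modified for nonfermentative yeasts: plates were sealed and agitated at 350 rpm and 30°C for 48 h.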

[10] = test system: Cryptococcus gattii; experiment: Antifungal activity against Cryptococcus neoformans var. gattii; assay type: functional, Cryptococcus bacillisporus; method in brief: as §3
[11] = test system: Trichosporon inkin; experiment: Antifungal activity against Trichosporon inkin; assay type: functional
Method in brief: (§4)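 Nonfermentative yeasts were tested by the EUCAST microdilution recommendations with one change: plates were sealed and agitated at 350 rpm and 30°C for 48 h.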

[12] = test system: Trichosporon asahii; experiment: Antifungal activity against Trichosporon asahii; assay type: functional; method in brief: as §4
[13] = test system: Geotrichum candidum; experiment: Antifungal activity against Geotrichum candidum; assay type: functional
[14] = test system: Aspergillus fumigatus; experiment: Antifungal activity against Aspergillus fumigatus; assay type: functional
[15] = test system: Aspergillus terreus; experiment: Antifungal activity against Aspergillus terreus; assay type: functional
[16] = test system: Aspergillus flavus; experiment: Antifungal activity against Aspergillus flavus; assay type: functional
[17] = test system: Aspergillus niger; experiment: Antifungal activity against Aspergillus niger; assay type: functional
[18] = test system: Rhizomucor; experiment: Antifungal activity against Rhizomucor species; assay type: functional
[19] = test system: Lichtheimia corymbifera; experiment: Antifungal activity against Absidia corymbifera; assay type: functional
[20] = test system: Absidia; experiment: Antifungal activity against Absidia species; assay type: functional
[21] = Antifungal activity against Rhizopus microsporus var. oligosporus; assay type: functional
Method in brief: (§5)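 Broth microdilution following the EUCAST reference procedure for spore-forming moulds, in flat-bottom plates with RPMI 1640 plus 2% glucose. Inoculum was 2 × 10^5 to 5 × 10^5 CFU/ml. MICs were read visually at 24 and 48 h as 100% growth reduction versus a drug-free control for polyenes and azoles. MEC was used for caspofungin. Tests were run in duplicate and repeated twice.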

[22] = test system: Rhizopus arrhizus; experiment: Antifungal activity against Rhizopus oryzae; assay type: functional; method in brief: as §5
[23] = test system: Rhizopus; experiment: Antifungal activity against Rhizopus species; assay type: functional; method in brief: as §5
[24] = test system: Mucor hiemalis; experiment: Antifungal activity against Mucor hiemalis; assay type: functional
[25] = test system: Mucor; experiment: Antifungal activity against Mucor species; assay type: functional
[26] = test system: Cunninghamella; experiment: Antifungal activity against Cunninghamella species; assay type: functional
[27] = test system: Lomentospora prolificans; experiment: Antifungal activity against Scedosporium prolificans; assay type: functional; method in brief: as §5
[28] = test system: Scedosporium apiospermum; experiment: Antifungal activity against Scedosporium apiospermum; assay type: functional; method in brief: as §5
[29] = test system: Talaromyces marneffei; experiment: Antifungal activity against Penicillium marneffei; assay type: functional
[30] = test system: Penicillium sp.; experiment: Antifungal activity against Penicillium species; assay type: functional
[31] = test system: Fusarium solani; experiment: Antifungal activity against Fusarium solani; assay type: functional
[32] = test system: Fusarium oxysporum; experiment: Antifungal activity against Fusarium oxysporum; assay type: functional
[33] = test system: Sporothrix schenckii; experiment: Antifungal activity against Sporothrix schenckii; assay type: functional; method in brief: as §5
[34] = test system: Curvularia lunata; experiment: Antifungal activity against Curvularia lunata; assay type: functional
[35] = test system: Curvularia australiensis; experiment: Antifungal activity against Bipolaris australiensis; assay type: functional
Method in brief: (§6)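 Dematiaceous fungi were tested by the EUCAST spore-forming mold reference procedure: flat-bottom microdilution plates, RPMI 1640 plus 2% glucose, inoculum 2 × 105 to 5 × 10^5 CFU/ml. Endpoints were read visually at 24 and 48 h. Polyenes and azoles: 100% growth reduction vs drug-free control. CPF: minimum effective concentration. Run in duplicate and repeated twice.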

[36] = Antifungal activity against Rhinocladiella aquaspersa; assay type: functional; method in brief: as §6
[37] = test system: Candida albicans; experiment: Antifungal activity against Candida albicans by EUCAST method; assay type: functional; method in brief: as §1
[38] = test system: Nakaseomyces glabratus; experiment: Antifungal activity against Candida glabrata by EUCAST method; assay type: functional; method in brief: as §1
[39] = test system: Candida parapsilosis; experiment: Antifungal activity against Candida parapsilosis by EUCAST method; assay type: functional; settings: Lodderomyces parapsilosis; method in brief: as §1
[40] = test system: Pichia kudriavzevii; experiment: Antifungal activity against Candida krusei by EUCAST method; assay type: functional; method in brief: as §1
[41] = test system: Clavispora lusitaniae; experiment: Antifungal activity against Candida lusitaniae by EUCAST method; assay type: functional; method in brief: as §1
[42] = test system: Candida tropicalis; experiment: Antifungal activity against Candida tropicalis by EUCAST method; assay type: functional; method in brief: as §1
[43] = test system: Meyerozyma guilliermondii; experiment: Antifungal activity against Candida guilliermondii by EUCAST method; assay type: functional; method in brief: as §1
[44] = test system: Saccharomyces cerevisiae; experiment: Antifungal activity against Saccharomyces cerevisiae by EUCAST method; assay type: functional; method in brief: as §2
[45] = Antifungal activity against Cryptococcus neoformans var. neoformans by EUCAST method; assay type: functional; settings: Cryptococcus deneoformans; method in brief: as §3
[46] = test system: Cryptococcus gattii; experiment: Antifungal activity against Cryptococcus neoformans var. gattii by EUCAST method; assay type: functional, Cryptococcus bacillisporus; method in brief: as §3
[47] = test system: Trichosporon inkin; experiment: Antifungal activity against Trichosporon inkin by EUCAST method; assay type: functional; method in brief: as §4
[48] = test system: Trichosporon asahii; experiment: Antifungal activity against Trichosporon asahii by EUCAST method; assay type: functional; method in brief: as §4
[49] = test system: Geotrichum candidum; experiment: Antifungal activity against Geotrichum candidum by EUCAST method; assay type: functional
[50] = test system: Aspergillus fumigatus; experiment: Antifungal activity against Aspergillus fumigatus by EUCAST method; assay type: functional
[51] = test system: Aspergillus terreus; experiment: Antifungal activity against Aspergillus terreus by EUCAST method; assay type: functional
[52] = test system: Aspergillus flavus; experiment: Antifungal activity against Aspergillus flavus by EUCAST method; assay type: functional
[53] = test system: Aspergillus niger; experiment: Antifungal activity against Aspergillus niger by EUCAST method; assay type: functional
[54] = test system: Cunninghamella; experiment: Antifungal activity against Cunninghamella species by EUCAST method; assay type: functional

C[C@@H](c1ncncc1F)[C@](O)(Cn1cncn1)c1ccc(F)cc1F [VORICONAZOLE]
MFC [1]: 0.06 µg/mL (≈ 0.172 µM) | MFC [2]: > 4 µg/mL | MFC [3]: 0.06 µg/mL (≈ 0.172 µM) | MFC [4]: 0.5 µg/mL (≈ 1.43 µM) | MFC [5]: 0.06 µg/mL (≈ 0.172 µM) | MFC [6]: 0.12 µg/mL (≈ 0.344 µM) | MFC [7]: 0.25 µg/mL (≈ 0.716 µM) | MFC [8]: > 4 µg/mL | MFC [9]: 0.06 µg/mL (≈ 0.172 µM) | MFC [10]: 0.125 µg/mL (≈ 0.358 µM) | MFC [11]: 0.03 µg/mL (≈ 0.0859 µM) | MFC [12]: > 8 µg/mL | MFC [13]: > 4 µg/mL | MFC [14]: 0.5 µg/mL (≈ 1.43 µM) | MFC [15]: 1 µg/mL (≈ 2.86 µM) | MFC [16]: 1 µg/mL (≈ 2.86 µM) | MFC [17]: 2 µg/mL (≈ 5.73 µM) | MFC [18]: > 8 µg/mL | MFC [19]: > 8 µg/mL | MFC [20]: > 8 µg/mL | MFC [21]: > 8 µg/mL | MFC [22]: > 8 µg/mL | MFC [23]: > 8 µg/mL | MFC [24]: > 8 µg/mL | MFC [25]: > 8 µg/mL | MFC [26]: > 8 µg/mL | MFC [27]: > 8 µg/mL | MFC [28]: > 8 µg/mL | MFC [29]: > 8 µg/mL | MFC [30]: > 8 µg/mL | MFC [31]: > 8 µg/mL | MFC [32]: > 8 µg/mL | MFC [33]: > 8 µg/mL | MFC [34]: > 8 µg/mL | MFC [35]: > 8 µg/mL | MFC [36]: > 8 µg/mL | MIC [37]: 0.13 µg/mL (≈ 0.372 µM) | MIC [38]: 1.66 µg/mL (≈ 4.75 µM) | MIC [39]: 0.08 µg/mL (≈ 0.229 µM) | MIC [40]: 0.53 µg/mL (≈ 1.52 µM) | MIC [41]: 0.07 µg/mL (≈ 0.2 µM) | MIC [42]: 0.48 µg/mL (≈ 1.37 µM) | MIC [43]: 0.24 µg/mL (≈ 0.687 µM) | MIC [44]: 0.29 µg/mL (≈ 0.83 µM) | MIC [45]: 0.05 µg/mL (≈ 0.143 µM) | MIC [46]: 0.05 µg/mL (≈ 0.143 µM) | MIC [47]: 0.05 µg/mL (≈ 0.143 µM) | MIC [48]: 0.04 µg/mL (≈ 0.115 µM) | MIC [49]: 0.25 µg/mL (≈ 0.716 µM) | MIC [50]: 0.36 µg/mL (≈ 1.03 µM) | MIC [51]: 0.29 µg/mL (≈ 0.83 µM) | MIC [52]: 0.41 µg/mL (≈ 1.17 µM) | MIC [53]: 0.33 µg/mL (≈ 0.945 µM) | MIC [54]: > 8 µg/mL

— ChEMBL document CHEMBL1275524, “Activities of antifungal agents against yeasts and filamentous fungi: assessment according to the methodology of the European Committee on Antimicrobial Susceptibility Testing” (2008)
